Legend:
MOLM-13 = assay: Antiproliferation activity against human MOLM13 cells expressing FLT3 mutation assessed as cell viability after 72 hrs by MTS method; type: functional; conditions: MOLM-13, 72 h
Mus musculus [1] = assay: Toxicity in athymic nu/nu nude mouse assessed as lethality at 50 mg/kg, iv for continuous 5 days; type: organism-based; set-up: dose 50 mg/kg, route intravenous; conditions: in vivo, 120 h
[2] = molecular target: Vascular endothelial growth factor receptor 1 (Homo sapiens, UniProt P17948); assay: Inhibition of recombinant GST-tagged VEGFR1 expressed in Sf9 insect cells after 120 mins by Kinase-Glo assay
Sequence of Vascular endothelial growth factor receptor 1 (P17948 whole entry, the tested form may be a part): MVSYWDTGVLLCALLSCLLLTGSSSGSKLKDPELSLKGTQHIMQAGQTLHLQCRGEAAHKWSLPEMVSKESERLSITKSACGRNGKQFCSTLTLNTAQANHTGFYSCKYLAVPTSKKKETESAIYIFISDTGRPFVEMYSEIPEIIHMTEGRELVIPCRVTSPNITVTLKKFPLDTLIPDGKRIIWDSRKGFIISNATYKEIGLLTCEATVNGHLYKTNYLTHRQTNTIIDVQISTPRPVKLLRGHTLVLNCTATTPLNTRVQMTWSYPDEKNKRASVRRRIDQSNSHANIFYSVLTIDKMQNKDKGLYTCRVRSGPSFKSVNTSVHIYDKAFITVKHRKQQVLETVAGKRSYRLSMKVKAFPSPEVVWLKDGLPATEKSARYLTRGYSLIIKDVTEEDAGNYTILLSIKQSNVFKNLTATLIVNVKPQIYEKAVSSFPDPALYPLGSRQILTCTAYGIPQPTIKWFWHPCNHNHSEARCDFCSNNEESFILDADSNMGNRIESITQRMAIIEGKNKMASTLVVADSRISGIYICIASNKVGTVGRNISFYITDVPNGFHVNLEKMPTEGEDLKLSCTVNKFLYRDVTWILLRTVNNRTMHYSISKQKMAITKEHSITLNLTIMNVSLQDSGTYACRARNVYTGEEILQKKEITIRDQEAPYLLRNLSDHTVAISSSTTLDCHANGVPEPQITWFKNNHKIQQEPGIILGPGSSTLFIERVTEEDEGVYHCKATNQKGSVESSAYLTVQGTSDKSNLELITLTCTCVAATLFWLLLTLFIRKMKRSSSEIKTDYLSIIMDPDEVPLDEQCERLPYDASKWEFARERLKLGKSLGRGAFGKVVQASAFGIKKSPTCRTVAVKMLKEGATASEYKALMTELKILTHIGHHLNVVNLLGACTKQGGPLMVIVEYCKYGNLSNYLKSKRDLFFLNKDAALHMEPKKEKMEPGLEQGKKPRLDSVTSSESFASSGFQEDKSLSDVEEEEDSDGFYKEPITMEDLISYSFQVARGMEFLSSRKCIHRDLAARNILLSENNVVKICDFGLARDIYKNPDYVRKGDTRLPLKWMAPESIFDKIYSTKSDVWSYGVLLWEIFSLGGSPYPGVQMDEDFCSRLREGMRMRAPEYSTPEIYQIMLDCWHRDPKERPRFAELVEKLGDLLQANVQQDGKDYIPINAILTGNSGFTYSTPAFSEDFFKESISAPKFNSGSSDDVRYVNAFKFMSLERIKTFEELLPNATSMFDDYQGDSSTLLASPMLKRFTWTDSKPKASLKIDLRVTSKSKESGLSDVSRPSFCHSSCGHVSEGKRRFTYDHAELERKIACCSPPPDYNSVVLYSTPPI
In short: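 GST-VEGFR1 (R781–I1338) or GST-VEGFR2 (V789–V1356) kinase domain, 50–100 ng, from Sf9 cells. Read-out was Kinase-Glo Plus luminescence.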

[3] = Half life in Sprague-Dawley rat at 5 mg/kg, iv; type: ADME, organism-based; set-up: dose 5 mg/kg, route intravenous; conditions: in vivo
[4] = molecular target: Vascular endothelial growth factor receptor 2 (Homo sapiens, UniProt P35968); assay: Inhibition of recombinant GST-tagged VEGFR2 expressed in Sf9 insect cells after 120 mins by Kinase-Glo assay; type: cell-based
Sequence of Vascular endothelial growth factor receptor 2 (P35968 whole entry): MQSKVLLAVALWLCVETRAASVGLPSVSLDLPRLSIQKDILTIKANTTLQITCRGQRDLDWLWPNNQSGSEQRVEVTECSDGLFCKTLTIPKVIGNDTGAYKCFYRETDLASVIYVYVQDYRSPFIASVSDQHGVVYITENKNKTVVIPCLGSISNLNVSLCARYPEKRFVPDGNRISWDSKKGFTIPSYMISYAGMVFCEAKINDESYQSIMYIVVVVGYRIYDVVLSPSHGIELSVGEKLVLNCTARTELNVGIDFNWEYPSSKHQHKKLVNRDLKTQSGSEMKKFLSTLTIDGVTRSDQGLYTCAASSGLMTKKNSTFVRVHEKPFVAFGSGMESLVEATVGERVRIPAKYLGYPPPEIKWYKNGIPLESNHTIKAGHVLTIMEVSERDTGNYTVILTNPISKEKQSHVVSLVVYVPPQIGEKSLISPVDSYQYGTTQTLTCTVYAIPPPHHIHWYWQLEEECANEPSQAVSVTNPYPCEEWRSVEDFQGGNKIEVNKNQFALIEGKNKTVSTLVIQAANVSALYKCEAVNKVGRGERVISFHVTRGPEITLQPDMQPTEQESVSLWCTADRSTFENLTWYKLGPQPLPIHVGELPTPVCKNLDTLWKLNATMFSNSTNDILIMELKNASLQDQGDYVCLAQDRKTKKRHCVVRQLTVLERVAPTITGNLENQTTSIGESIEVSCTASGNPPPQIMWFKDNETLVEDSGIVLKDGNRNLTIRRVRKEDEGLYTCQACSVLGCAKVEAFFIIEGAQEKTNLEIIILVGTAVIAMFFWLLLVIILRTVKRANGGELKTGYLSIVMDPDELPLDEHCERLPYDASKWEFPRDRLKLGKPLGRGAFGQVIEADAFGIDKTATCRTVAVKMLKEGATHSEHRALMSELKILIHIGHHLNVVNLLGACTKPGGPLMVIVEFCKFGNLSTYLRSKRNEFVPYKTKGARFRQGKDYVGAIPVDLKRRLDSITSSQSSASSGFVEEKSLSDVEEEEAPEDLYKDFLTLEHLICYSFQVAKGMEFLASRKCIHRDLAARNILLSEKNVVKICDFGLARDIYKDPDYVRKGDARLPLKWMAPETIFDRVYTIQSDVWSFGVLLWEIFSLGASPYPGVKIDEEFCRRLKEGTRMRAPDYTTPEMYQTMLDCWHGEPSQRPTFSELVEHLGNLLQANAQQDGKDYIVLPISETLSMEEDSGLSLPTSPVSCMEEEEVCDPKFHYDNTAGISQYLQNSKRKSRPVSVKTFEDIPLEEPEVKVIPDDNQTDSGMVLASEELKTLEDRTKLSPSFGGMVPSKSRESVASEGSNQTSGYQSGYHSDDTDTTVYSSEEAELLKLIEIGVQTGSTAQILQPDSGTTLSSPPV

[5] = AUC (0 to infinity) in Sprague-Dawley rat at 5 mg/kg, iv; type: ADME, organism-based; set-up: time infinity, dose 5 mg/kg, route intravenous; conditions: plasma
[6] = Clearance in Sprague-Dawley rat at 5 mg/kg, iv; type: ADME, organism-based; set-up: dose 5 mg/kg, route intravenous; conditions: in vivo
Aurora kinase A = molecular target: T1, Aurora kinase A (Homo sapiens, UniProt O14965); assay: Inhibition of recombinant GST-tagged Aurora A expressed in Sf9 insect cells after 90 mins by Kinase-Glo assay
T1 sequence (O14965 whole entry): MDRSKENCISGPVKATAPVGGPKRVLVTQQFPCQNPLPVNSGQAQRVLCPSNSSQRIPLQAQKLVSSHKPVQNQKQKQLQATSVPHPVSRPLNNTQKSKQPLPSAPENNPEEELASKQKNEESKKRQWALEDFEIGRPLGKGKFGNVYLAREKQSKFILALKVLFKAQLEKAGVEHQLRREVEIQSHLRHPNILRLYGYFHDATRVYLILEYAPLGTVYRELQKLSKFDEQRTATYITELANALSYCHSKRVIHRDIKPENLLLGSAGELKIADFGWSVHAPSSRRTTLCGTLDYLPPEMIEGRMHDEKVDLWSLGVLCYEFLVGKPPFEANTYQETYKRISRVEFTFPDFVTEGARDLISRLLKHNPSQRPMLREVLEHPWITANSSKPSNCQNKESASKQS
In short: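 GST-Aurora A kinase domain (S123–S401, 150 ng) from Sf9 cells. Buffer was 50 mM Tris-HCl pH 7.4 with 10 mM NaCl, 10 mM MgCl2, 0.01% BSA and 1 mM DTT. Kinase-Glo Plus was added for 20 min at 25 °C before the luminescence read.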

[7] = Volume of distribution at steady state in Sprague-Dawley rat at 5 mg/kg, iv; type: ADME, organism-based; set-up: dose 5 mg/kg, route intravenous; conditions: in vivo, read-out: Vdss
Mus musculus [8] = assay: Toxicity in normal mouse assessed as reduction of body weight at 50 mg/kg, iv for continuous 5 days; conditions: in vivo, 120 h
[9] = molecular target: T2, Receptor-type tyrosine-protein kinase FLT3 (Homo sapiens, UniProt P36888); assay: Inhibition of GST-tagged FLT3 expressing wild type kinase domain expressed in Sf9 insect cells after 4 hrs by Kinase-Glo assay
T2 sequence (P36888 whole entry): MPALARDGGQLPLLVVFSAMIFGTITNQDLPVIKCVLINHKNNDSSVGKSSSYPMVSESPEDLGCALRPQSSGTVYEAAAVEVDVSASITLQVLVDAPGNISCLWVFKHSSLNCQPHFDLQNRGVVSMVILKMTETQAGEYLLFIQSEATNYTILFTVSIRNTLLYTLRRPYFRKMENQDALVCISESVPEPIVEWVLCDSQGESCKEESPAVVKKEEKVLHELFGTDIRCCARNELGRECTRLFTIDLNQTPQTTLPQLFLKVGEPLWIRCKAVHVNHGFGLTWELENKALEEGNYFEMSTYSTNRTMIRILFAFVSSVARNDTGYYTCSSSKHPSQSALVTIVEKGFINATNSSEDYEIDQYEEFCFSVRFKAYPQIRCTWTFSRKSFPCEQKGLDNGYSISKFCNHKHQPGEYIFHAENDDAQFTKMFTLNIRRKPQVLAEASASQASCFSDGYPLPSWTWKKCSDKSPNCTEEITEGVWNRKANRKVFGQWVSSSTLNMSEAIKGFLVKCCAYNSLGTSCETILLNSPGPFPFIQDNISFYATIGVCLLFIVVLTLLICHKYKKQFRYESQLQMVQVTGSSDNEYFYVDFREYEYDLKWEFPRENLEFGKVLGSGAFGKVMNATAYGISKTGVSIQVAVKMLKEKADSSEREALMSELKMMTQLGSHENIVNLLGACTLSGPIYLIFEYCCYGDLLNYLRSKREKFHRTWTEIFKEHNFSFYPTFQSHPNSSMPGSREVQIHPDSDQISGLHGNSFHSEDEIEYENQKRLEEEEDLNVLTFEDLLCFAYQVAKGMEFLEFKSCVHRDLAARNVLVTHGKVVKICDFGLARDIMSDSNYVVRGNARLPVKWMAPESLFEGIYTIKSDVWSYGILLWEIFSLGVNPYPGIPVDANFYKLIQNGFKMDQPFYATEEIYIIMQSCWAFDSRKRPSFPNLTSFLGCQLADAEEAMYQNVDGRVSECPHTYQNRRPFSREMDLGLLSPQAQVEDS

[10] = molecular target: Receptor-type tyrosine-protein kinase FLT3 (Homo sapiens) (UniProt P36888); assay: Inhibition of GST-tagged FLT3 expressing wild type kinase domain expressed in Sf9 insect cells at 1 uM after 4 hrs by Kinase-Glo assay
MV4-11 = assay: Antiproliferation activity against FLT3/ITD harboring human MV4-11 cells after 72 hrs by MTS method; type: functional; conditions: MV4-11, 72 h
[11] = Antiproliferation activity against human RS4:11 cells expressing wild type FLT3 after 72 hrs by MTS method; type: functional; conditions: RS4-11, 72 h
MOLT-4 = assay: Antiproliferation activity against human MOLT4 after 72 hrs by MTS method; type: functional; conditions: MOLT-4, 72 h
K562 = assay: Antiproliferation activity against human K562 cells expressing wild type BCR/ABL after 72 hrs by MTS method; type: functional; conditions: K562, 72 h

Row | SMILES | GI50 (MOLM-13) [µM] | IC50 [2] [µM] | IC50 [4] [µM] | IC50 (Aurora kinase A) [µM] | IC50 [9] [µM] | other results
1 | CN1CCN(c2ccc(C(=O)Nc3cc(-c4cccc(NS(=O)(=O)c5ccccc5)c4)n[nH]3)cc2)CC1 | 0.012 | 0.21 | 0.13 | 0.34 | 0.013 | Activity (Mus musculus [1]): Toxic; half-life [3]: 4.5 h; AUC(0-inf) [5]: 551 ng·h/mL; clearance [6]: 102 mL/min/kg; Vd [7]: 15.5 L/kg; Activity (Mus musculus [8]): Toxic
2 | CN1CCN(c2ccc(C(=O)Nc3cc(-c4cccc(NS(=O)(=O)c5ccc(Cl)cc5)c4)n[nH]3)cc2)CC1 | 0.074 | 0.57 | > 1 | 4.99 | 0.12 | –
3 | O=C(Nc1cc(-c2cccc(NS(=O)(=O)c3ccccc3)c2)n[nH]1)c1cccc(C(F)(F)F)c1 | – | – | – | – | > 1 | –
4 | Cc1nc(Nc2cc(-c3cccc(NS(=O)(=O)c4ccccc4)c3)n[nH]2)cc(N2CCN(CCO)CC2)n1 | 0.024 | > 1 | 0.14 | 0.17 | 0.05 | –
5 | O=C(Nc1cc(-c2cccc(NS(=O)(=O)c3ccccc3)c2)n[nH]1)c1ccc(N2CCOCC2)cc1 | 0.1 | > 1 | 0.45 | 0.39 | 0.029 | –
6 | CN1CCN(c2ccc(C(=O)Nc3cc(-c4ccc(NS(=O)(=O)c5ccccc5)cc4)n[nH]3)cc2)CC1 | 0.05 | – | – | – | 0.59 | –
7 | CCCCS(=O)(=O)Nc1cccc(-c2cc(Nc3cc(N4CCN(C)CC4)nc(C)n3)[nH]n2)c1 | 0.16 | > 1 | > 1 | > 1 | 0.11 | –
8 | CN1CCN(c2ccc(C(=O)Nc3cc(-c4cccc(NC(=O)Nc5ccccc5)c4)n[nH]3)cc2)CC1 | 0.15 | – | – | – | 0.02 | –
9 | O=C(O)c1cccc(C(=O)Nc2cc(-c3cccc(NS(=O)(=O)c4ccccc4)c3)n[nH]2)c1 | – | – | – | – | – | inhibition [10]: 56%
10 | CC(C)S(=O)(=O)Nc1cccc(-c2cc(NC(=O)c3ccc(N4CCN(C)CC4)cc3)[nH]n2)c1 | 0.044 | > 1 | > 1 | > 1 | 0.16 | –
11 | Cc1cccc(S(=O)(=O)Nc2cccc(-c3cc(Nc4cc(N5CCN(C)CC5)nc(C)n4)[nH]n3)c2)c1 | 0.078 | > 1 | > 1 | > 1 | 0.12 | –
12 | CCS(=O)(=O)Nc1cccc(-c2cc(NC(=O)c3ccc(N4CCN(C)CC4)cc3)[nH]n2)c1 | 0.033 | > 1 | > 1 | > 1 | 0.36 | –
13 | O=C(Nc1cc(-c2cccc(NS(=O)(=O)c3ccccc3)c2)n[nH]1)c1cccc(N2CCOCC2)c1 | 0.26 | > 1 | > 1 | > 1 | > 1 | –
14 | O=C(Nc1cc(-c2cccc(NS(=O)(=O)c3ccccc3)c2)n[nH]1)c1ccc(OCCN2CCCC2)cc1 | 0.025 | 0.27 | 0.2 | 1.17 | 0.007 | Activity (Mus musculus [1]): Toxic; half-life [3]: 9.9 h; AUC(0-inf) [5]: 3940 ng·h/mL; clearance [6]: 22.3 mL/min/kg; Vd [7]: 10.7 L/kg; Activity (Mus musculus [8]): Toxic
15 | CN1CCN(c2ccc(C(=O)Nc3cc(-c4cccc(NS(=O)(=O)c5cccc(Cl)c5)c4)n[nH]3)cc2)CC1 | 0.039 | 0.04 | 0.25 | 1.71 | 0.008 | –
16 | CNC(=O)c1cc(Oc2ccc(NC(=O)Nc3ccc(Cl)c(C(F)(F)F)c3)cc2)ccn1 [SORAFENIB] | – | – | – | – | – | GI50 (MV4-11): 0.03 µM; GI50 [11]: 9.4 µM; GI50 (MOLT-4): 9 µM; GI50 (K562): 6.2 µM
17 | COc1ccc(S(=O)(=O)Nc2cccc(-c3cc(NC(=O)c4ccc(N5CCN(C)CC5)cc4)[nH]n3)c2)cc1 | 0.05 | 0.42 | 0.16 | > 1 | 0.09 | –
18 | Cc1nc(NCCN2CCOCC2)cc(Nc2cc(-c3cccc(NS(=O)(=O)c4ccccc4)c3)n[nH]2)n1 | 0.46 | > 1000 | > 1 | > 1 | 0.06 | –
19 | CCCS(=O)(=O)Nc1cccc(-c2cc(NC(=O)c3ccc(N4CCN(C)CC4)cc3)[nH]n2)c1 | 0.056 | 2.61 | 2.72 | 1.64 | 0.1 | –
20 | CN1CCN(c2ccc(C(=O)Nc3cc(-c4cccc(N)c4)n[nH]3)cc2)CC1 | 0.077 | – | – | – | 0.014 | –
21 | O=C(O)c1ccc(C(=O)Nc2cc(-c3cccc(NS(=O)(=O)c4ccccc4)c3)n[nH]2)cc1 | – | – | – | – | – | inhibition [10]: 61%
22 | O=C(Nc1cc(-c2cccc(NS(=O)(=O)c3ccccc3)c2)n[nH]1)c1ccc(C(F)(F)F)cc1 | – | – | – | – | > 1 | –
23 | CN1CCN(c2ccc(C(=O)Nc3cc(-c4cccc(NC(=O)c5ccccc5)c4)n[nH]3)cc2)CC1 | 0.21 | – | – | – | 0.27 | –
24 | O=C(Nc1cc(-c2cccc(NS(=O)(=O)c3ccccc3)c2)n[nH]1)c1ccccc1 | – | – | – | – | – | inhibition [10]: 54%
25 | CN1CCN(c2cccc(C(=O)Nc3cc(-c4cccc(NS(=O)(=O)c5ccccc5)c4)n[nH]3)c2)CC1 | 0.19 | > 1 | 0.41 | 0.85 | 0.065 | –

Reference: ChEMBL document CHEMBL1806486, “Discovery and evaluation of 3-phenyl-1H-5-pyrazolylamine-based derivatives as potent, selective and efficacious inhibitors of FMS-like tyrosine kinase-3 (FLT3)” (Bioorg Med Chem, 2011)
